Activity calls are given as the source filed them. The calls are words filed in the database; no cut-off is given here.
How the values were obtained:
HeLa [1] = experiment: Cytotoxicity against human HeLa cells assessed as reduction in cell viability incubated for 72 hrs under normoxia condition by MTT assay; format: cell-based
Summary of the method: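 HeLa cells, 5 × 10^3 per well, exposed 72 h at 37 °C in RPMI-1640 to a range of concentrations (compounds from 10 mM DMSO stocks). MTT (5 mg/mL in PBS) added for a further 2 h, formazan dissolved in DMSO, absorbance read at 595 nm. IC50 taken from semilogarithmic dose–response plots. Top concentration capped at 10 or 30 μM where solubility was poor.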

[2] = Solubility of the compound; format: physicochemical
[3] = molecular target: Luciferin 4-monooxygenase (Photinus pyralis) (UniProt P08659); experiment: Inhibition of recombinant firefly luciferase at 1 uM incubated for 10 mins at 37 degree C by luminometric method
Summary of the method: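 Recombinant firefly luciferase (20 ng/µL stock in PBS) mixed with compound in DMSO/PBS and incubated 10 min at 37 °C. Luciferase assay reagent was then added and light emission read on a luminometer. Compound tested at 1 μM.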

HeLa [4] = experiment: Inhibition of hypoxia-induced HIF1alpha accumulation in human HeLa cells at 1 to 30 uM incubated for 12 hrs under 1% O2 condition by Western blot analysis; format: functional, cell-based
Summary of the method: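 Lysates separated by SDS-PAGE, blotted to PVDF and probed with anti-HIF-1α and anti-tubulin antibodies. Detection used HRP-conjugated secondary antibody and chemiluminescent imaging.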

HeLa [5] = experiment: Effect on HIF1alpha mRNA level in human HeLa cells at 30 uM incubated for 12 hrs under 1% O2 condition by qRT-PCR analysis; format: functional, cell-based
Summary of the method: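 HeLa cells, 1 × 10^6 per well, held 12 h with or without compound under normoxia or hypoxia. Total RNA extracted with a column kit. 1.0 µg RNA reverse transcribed with random primers, dNTPs and M-MLV at 40 °C for 50 min, then HIF-1α mRNA measured by RT-PCR.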

Sequence of Luciferin 4-monooxygenase (Photinus pyralis) (P08659 whole entry): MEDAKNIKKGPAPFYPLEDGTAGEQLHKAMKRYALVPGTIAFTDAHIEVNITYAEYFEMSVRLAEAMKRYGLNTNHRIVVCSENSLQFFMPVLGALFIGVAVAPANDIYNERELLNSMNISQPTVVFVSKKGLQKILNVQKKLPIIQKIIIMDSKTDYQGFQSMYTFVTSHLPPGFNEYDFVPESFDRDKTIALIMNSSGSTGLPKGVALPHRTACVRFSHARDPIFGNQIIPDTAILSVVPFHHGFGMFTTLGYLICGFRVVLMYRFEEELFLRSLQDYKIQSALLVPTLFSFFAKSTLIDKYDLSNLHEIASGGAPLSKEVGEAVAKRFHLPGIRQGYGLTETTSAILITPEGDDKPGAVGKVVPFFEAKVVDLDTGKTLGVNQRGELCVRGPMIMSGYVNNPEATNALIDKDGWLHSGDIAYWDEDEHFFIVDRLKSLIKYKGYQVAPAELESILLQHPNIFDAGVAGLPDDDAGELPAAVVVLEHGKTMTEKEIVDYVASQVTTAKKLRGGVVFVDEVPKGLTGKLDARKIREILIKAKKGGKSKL

SMILES	solubility [2]	inhibition [3]	IC50 (HeLa [1])	inhibition (HeLa [4])	Activity (HeLa [5])
Cc1nn(-c2ccccc2)c2c1-c1ccccc1C2=O	> 30 µM	–	> 30 µM	–	–
O=C1c2ncccc2-c2cnn(-c3ccccc3)c21	–	–	52 µM	–	–
O=C1c2ccccc2-c2cnn(-c3ccc(C(F)(F)F)cc3)c21	–	–	> 100 µM	–	–
O=C1c2ccccc2-c2cnn(-c3ccc(O)cc3)c21	–	–	2.2 µM	–	–
OCc1ccc(-c2nn(Cc3ccccc3)c3ccccc23)o1	–	–	56 µM	–	–
Cn1ncc2c1C(=O)c1ccccc1-2	–	–	49 µM	–	–

Further lines, with some results ahead:

solubility [2]	inhibition [3]	SMILES	IC50 (HeLa [1])	inhibition (HeLa [4])	Activity (HeLa [5])
> 10 µM	–	O=C1c2ccccc2-c2cnn(-c3ccccc3)c21	> 10 µM	–	–
> 10 µM	inactive	Cc1ccc(-n2ncc3c2C(=O)c2ccccc2-3)cc1	> 10 µM	Active	inactive
> 10 µM	Active	COc1ccc(-n2ncc3c2C(=O)c2ccccc2-3)cc1	> 10 µM	–	–
> 30 µM	–	O=C1c2ccccc2-c2cn[nH]c21	> 30 µM	–	–
